Common to all, as to format: functional
For assay [1], the system named is Mycobacterium tuberculosis. In words: Antimycobacterial activity against isoniazid-resistant Mycobacterium tuberculosis ATCC 35822 after 7 days by resazurin microtitre assay. The method in brief:
(§1)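 REMA MIC. Strains kept on Ogawa-Kudoh medium 14 days at 37 °C. Suspension vortexed and adjusted to McFarland tube 1 (3.2 × 10^6 cfu/mL), then diluted 1:20 in Middlebrook 7H9 with 10% OADC and glycerol. Compounds tested from 100 ug/mL down to 0.19 ug/mL. Incubated 7 days at 37 °C, resazurin added, 2 more days at 37 °C; colour change read.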
On the technique in general: The colour change of resazurin is a common sign of viable cells or microbes.

Assay [2] deals with Mycobacterium tuberculosis. The experiment in a line: Antimycobacterial activity against rifampicin-resistant Mycobacterium tuberculosis ATCC 35338 after 7 days by resazurin microtitre assay. The method in brief:
as §1

The test system of assay [3] is Mycobacterium tuberculosis. In words: Antimycobacterial activity against rifampicin-resistant Mycobacterium tuberculosis. In outline:
as §1

Converted amounts (≈) assume the structure as drawn. The source made the active and inactive calls. The rule behind the calls is not given here. Bounds are passed on as bounds.

For orientation: MIC means the lowest concentration that inhibits growth of the organism. `CC1(C)CCc2c(c3ccccc3c3nc(-c4ccccc4Br)[nH]c23)O1`: the MIC worked out at 15.3 µM (≈ 6.23 µg/mL) in assay [1] (ATCC 35822, 168 h) and 15.3 µM (≈ 6.23 µg/mL) in assay [2] (ATCC 35338, 168 h). `CC1(C)CCc2c(c3ccccc3c3nc(-c4ccccc4[N+](=O)[O-])[nH]c23)O1`: the minimal inhibitory concentration (MIC) in assay [1] (ATCC 35822, 168 h) stood at 16.7 µM (≈ 6.24 µg/mL); in assay [2] (ATCC 35338, 168 h), 33.5 µM (≈ 12.5 µg/mL). With `CC1CC2=C(O1)c1ccccc1C(=O)C2=O` (stereo not given), the MIC result in assay [1] and in assay [2] was “inactive” in each case. On to `CC1(C)CCc2c(c3ccccc3c3nc(-c4cccc(Br)c4)[nH]c23)O1`, for which the MIC in assay [1] (ATCC 35822, 168 h) is 15.3 µM (≈ 6.23 µg/mL); in assay [2] (ATCC 35338, 168 h), 15.3 µM (≈ 6.23 µg/mL).

As for `CC1(C)CCc2c(c3ccccc3c3nc(-c4ccc(C#N)cc4)[nH]c23)O1`, the MIC result in assay [1] and in assay [2] was “inactive” each time.

As to `CC1Cc2c(c3ccccc3c3nc(-c4ccc([N+](=O)[O-])cc4)oc23)O1` (stereo not given), the minimum inhibitory concentration (MIC) is greater than 289 µM in assay [1] (ATCC 35822, 168 h) and 289 µM (≈ 100 µg/mL) in assay [2] (ATCC 35338, 168 h). Take `CC1(C)Cc2c(c3ccccc3c3nc(-c4ccc([N+](=O)[O-])cc4)oc23)O1`: in assay [1] (ATCC 35822, 168 h), the MIC is greater than 278 µM. `NNC(=O)c1ccncc1` [ISONIAZID]: the minimum inhibitory concentration (MIC) in assay [1] (ATCC 35822, 168 h) is 7.3 µM (≈ 1 µg/mL); in assay [2] (ATCC 35338, 168 h), no more than 0.4 µM. With `CC1(C)CCc2c(c3ccccc3c3nc(-c4ccccn4)[nH]c23)O1`, the minimum inhibitory concentration (MIC) in assay [1] (ATCC 35822, 168 h) worked out at 19 µM (≈ 6.26 µg/mL); in assay [2] (ATCC 35338, 168 h) it was 19 µM (≈ 6.26 µg/mL). For the compound `CC1(C)CCc2c(c3ccccc3c3nc(-c4cccc([N+](=O)[O-])c4)[nH]c23)O1`, the MIC entry in assay [1] and in assay [2] was “inactive” in each case. Regarding `Cc1ccc(-c2nc3c([nH]2)c2c(c4ccccc43)OC(C)(C)C2)cc1`, the MIC in assay [1] (ATCC 35822, 168 h) is greater than 304 µM; in assay [2] (ATCC 35338, 168 h), 304 µM (≈ 100 µg/mL). As to `CC1(C)CCc2c(c3ccccc3c3nc(-c4cc5ccccc5cn4)[nH]c23)O1`, the MIC in assay [1] (ATCC 35822, 168 h) is no more than 2 µM; in assay [2] (ATCC 35338, 168 h), no more than 2 µM.

Take `CC1(C)CCc2c(c3ccccc3c3nc(-c4cccc(C#N)c4)oc23)O1`: the minimum inhibitory concentration (MIC) was 17.6 µM (≈ 6.24 µg/mL) in assay [1] (ATCC 35822, 168 h) and 17.6 µM (≈ 6.24 µg/mL) in assay [2] (ATCC 35338, 168 h). In the case of `CC1(C)CCc2c(c3ccccc3c3nc(-c4cccc(C#N)c4)[nH]c23)O1`, the MIC entry in assay [1] and in assay [2] was “inactive” in each case. `CC1(C)CCc2c(c3ccccc3c3nc(-c4ccc(C#N)cc4)oc23)O1`: the MIC in assay [1] (ATCC 35822, 168 h) turned out to be 8.8 µM (≈ 3.12 µg/mL); in assay [2] (ATCC 35338, 168 h) it was 4.4 µM (≈ 1.56 µg/mL).

In turn, `Cc1ccc(-c2nc3c(o2)c2c(c4ccccc43)OC(C)(C)C2)cc1` gave an MIC in assay [1] (ATCC 35822, 168 h) greater than 304 µM. With `C=CCC1Cc2c(c3ccccc3c3nc4ccccc4nc23)OC1(C)C` (stereo not given), inhibition of growth in assay [3] (MIC) required 0.78 µg/mL (≈ 2.2 µM).

`Cc1ccccc1-c1nc2c([nH]1)c1c(c3ccccc32)OC(C)(C)CC1`: the MIC turned out to be 4.5 µM (≈ 1.54 µg/mL) in assay [1] (ATCC 35822, 168 h) and 4.5 µM (≈ 1.54 µg/mL) in assay [2] (ATCC 35338, 168 h). Turning to `CO[C@H]1/C=C/O[C@@]2(C)Oc3c(C)c(O)c4c(O)c(c(/C=N/N5CCN(C)CC5)c(O)c4c3C2=O)NC(=O)/C(C)=C\C=C\[C@H](C)[C@H](O)[C@@H](C)[C@@H](O)[C@@H](C)[C@H](OC(C)=O)[C@@H]1C` [RIFAMPIN], the minimum inhibitory concentration (MIC) in assay [1] (ATCC 35822, 168 h) was no more than 0.1 µM; in assay [2] (ATCC 35338, 168 h), greater than 4.8 µM.

For the compound `CC1(C)CCc2c(c3ccccc3c3nc(-c4ccc(C(F)(F)F)cc4)[nH]c23)O1`, the MIC entry in assay [1] and in assay [2] was “inactive” in each case.

For `COc1ccccc1-c1nc2c([nH]1)c1c(c3ccccc32)OC(C)(C)CC1`, the minimal inhibitory concentration (MIC) was found to be 17.4 µM (≈ 6.24 µg/mL) in assay [1] (ATCC 35822, 168 h) and 17.4 µM (≈ 6.24 µg/mL) in assay [2] (ATCC 35338, 168 h).

As to `CC1(C)CCc2c(c3ccccc3c3nc(-c4ccccc4)[nH]c23)O1`, the minimum inhibitory concentration (MIC) is 38 µM (≈ 12.5 µg/mL) in assay [1] (ATCC 35822, 168 h) and greater than 304 µM in assay [2] (ATCC 35338, 168 h). Consider `CC1(C)CCc2c(c3ccccc3c3nc(-c4ccc(Cl)cc4)[nH]c23)O1`, for which the minimum inhibitory concentration (MIC) in assay [1] (ATCC 35822, 168 h) was determined as 17.2 µM (≈ 6.24 µg/mL); in assay [2] (ATCC 35338, 168 h), 17.2 µM (≈ 6.24 µg/mL).

Turning to `CC1(C)CCc2c(c3ccccc3c3nc(-c4cccc(F)c4)[nH]c23)O1`, the minimal inhibitory concentration (MIC) in assay [1] (ATCC 35822, 168 h) came to 18 µM (≈ 6.24 µg/mL); in assay [2] (ATCC 35338, 168 h), 18 µM (≈ 6.24 µg/mL).

For the compound `CC1(C)CCc2c(c3ccccc3c3nc(-c4cnc5ccccc5c4)[nH]c23)O1`, the MIC entry in assay [1] and in assay [2] was “inactive” each time. As for `CC1(C)Cc2c(c3ccccc3c3nc(-c4ccccc4)[nH]c23)O1`, the minimum inhibitory concentration (MIC) in assay [1] (ATCC 35822, 168 h) was greater than 318 µM; in assay [2] (ATCC 35338, 168 h), 318 µM (≈ 100 µg/mL).

As to `CC1(C)CCc2c(c3ccccc3c3nc(-c4ccc(F)cc4)[nH]c23)O1`, the minimum inhibitory concentration (MIC) in assay [1] (ATCC 35822, 168 h) was determined as 18 µM (≈ 6.24 µg/mL); in assay [2] (ATCC 35338, 168 h) it was 18 µM (≈ 6.24 µg/mL). For the compound `CC1(C)CCc2c(c3ccccc3c3nc(-c4cccc(C(F)(F)F)c4)[nH]c23)O1`, the minimum inhibitory concentration (MIC) was found to be 4 µM (≈ 1.59 µg/mL) in assay [1] (ATCC 35822, 168 h) and 4 µM (≈ 1.59 µg/mL) in assay [2] (ATCC 35338, 168 h).

Take `CC1(C)CCc2c(c3ccccc3c3nc(-c4ccc(Br)cc4)[nH]c23)O1`: the MIC result in assay [1] and in assay [2] was “inactive” in each case. With `CC1(C)CCc2c(c3ccccc3c3nc(-c4cccnc4)[nH]c23)O1`, the MIC entry in assay [1] and in assay [2] was “inactive” throughout. Regarding `CC1(C)CCc2c(c3ccccc3c3nc(-c4ccccc4C#N)oc23)O1`, the MIC in assay [1] (ATCC 35822, 168 h) was 17.6 µM (≈ 6.24 µg/mL); in assay [2] (ATCC 35338, 168 h), 17.6 µM (≈ 6.24 µg/mL).

`CC1(C)CCc2c(c3ccccc3c3nc(-c4ccc([N+](=O)[O-])cc4)[nH]c23)O1` registered a minimum inhibitory concentration (MIC) in assay [1] (ATCC 35822, 168 h) of 4.2 µM (≈ 1.57 µg/mL). The MIC result in assay [2] is “inactive”. With `C=CCC1=C(O)C(=O)c2ccccc2C1=O`, the minimal inhibitory concentration (MIC) was determined as 467 µM (≈ 100 µg/mL) in assay [1] (ATCC 35822, 168 h) and 117 µM (≈ 25 µg/mL) in assay [2] (ATCC 35338, 168 h).

`CC1(C)CCc2c(c3ccccc3c3nc(-c4ccccc4C(F)(F)F)[nH]c23)O1`: the minimum inhibitory concentration (MIC) turned out to be 4 µM (≈ 1.59 µg/mL) in assay [1] (ATCC 35822, 168 h) and 2 µM (≈ 0.793 µg/mL) in assay [2] (ATCC 35338, 168 h).

For the origin of these results see ChEMBL document CHEMBL2157923, “1,3-Azoles from ortho-naphthoquinones: synthesis of aryl substituted imidazoles and oxazoles and their potent activity against Mycobacterium tuberculosis” (Bioorg Med Chem, 2012).
